Test results: article PMC2705627 (Journal of immunology (Baltimore, Md. : 1950), 2008)
“Also recorded” adds a separate entry of the source. Residues, ends and D or L forms follow the SMILES beside them. *: point of attachment. For = O=C*

Experiments:
mFPR1 [1] = target: T1, mFPR1 (Mus musculus, UniProt P33766); assay: Ca2+ mobilization in mFPR1-RBL cells; type: cell-based
T1 sequence (P33766 1-364): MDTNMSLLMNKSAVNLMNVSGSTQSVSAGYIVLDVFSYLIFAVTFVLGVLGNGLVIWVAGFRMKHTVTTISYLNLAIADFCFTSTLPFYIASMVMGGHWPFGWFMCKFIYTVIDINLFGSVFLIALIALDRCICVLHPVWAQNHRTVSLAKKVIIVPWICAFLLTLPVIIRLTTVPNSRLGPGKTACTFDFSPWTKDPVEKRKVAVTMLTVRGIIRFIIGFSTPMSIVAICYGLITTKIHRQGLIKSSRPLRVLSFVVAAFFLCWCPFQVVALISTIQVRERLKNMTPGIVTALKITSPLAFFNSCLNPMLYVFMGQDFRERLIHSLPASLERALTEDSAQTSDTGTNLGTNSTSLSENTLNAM

WT neutrophils = assay: Superoxide production, WT neutrophils; type: cell-based, mouse (C57BL/6)
Summary of the method: (§1)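 Bone-marrow neutrophils from age- and gender-matched mfpr1-/- and WT C57BL/6 mice (8–10 wk), 5 × 10^6 cells/ml in HBSS with 0.5% BSA. Preincubated 5 min at 37°C with isoluminol, 40 U/ml HRP and 5 μM cytochalasin B. Chemiluminescence: 5 min basal, then every minute for 15 min after agonist. SOD controls; 200 ng/ml PMA time course. Peptide responses as area under curve over first 10 min; two experiments in triplicate.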

mfpr1^-/- neutrophils [2] = assay: Superoxide production, mfpr1-/- neutrophils; type: cell-based, mouse (mfpr1^-/-)
Summary of the method: as §1

mouse neutrophils [3] = assay: Ex vivo chemotaxis; type: cell-based; details: CD1 mice, Transwell, 30 min, 37°C
Summary of the method: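 Bone marrow neutrophils from CD1 mice, purified on a Nycoprep/72% Percoll gradient after RBC lysis. Cells at 5 × 10^6 cells/ml in HBSS/0.5% BSA, prewarmed 20 min at 37°C. Agonist placed in BSA-precoated lower wells under 3 μm pore inserts, cells added on top. After 30 min at 37°C, cells in the bottom chamber were counted. Counts with ligand in both chambers were subtracted to remove chemokinesis.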

mFPR1 [4] = target: T1, mFPR1; assay: ERK1/2 phosphorylation in mFPR1-RBL cells; type: cell-based; details: Western blot
Summary of the method: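 RBL-2H3 cells stably expressing mFPR1 (G418-selected; DMEM, 20% FBS, 250 μg/ml G418), with untransfected RBL cells as control. Cultured 24 h, serum-starved 4 h, then stimulated at graded concentrations for various times. Lysed in ice-cold SDS loading buffer, sonicated, boiled. Western blot for phospho-ERK1/2, with total ERK1/2 as loading control. Two independent experiments.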

FPRL1 = details: b40: fMIVIL ref 22; b3: fMLF ref 16; cited from earlier work
mFPR2 [5] = details: vs mFPR1; cited from earlier work
mFPR1 [6] = target: T1, mFPR1; details: cited from earlier work
[7] = tested on: neutrophils from mfpr1-deficient mice; details: ex vivo; cited from earlier work
human neutrophils = details: cited from earlier work
mouse neutrophils [8] = assay: Ca2+ mobilization, mouse bone marrow neutrophils; type: cell-based
mouse neutrophils [9] = details: cited from earlier work
mouse neutrophils [10] = details: mice; cited from earlier work
[11] = tested on: mock-transfected RBL cells; assay: ERK1/2 phosphorylation in mock-transfected RBL cells; type: cell-based, rat; details: at the concentrations tested (10 nM, 1 μM)
Summary of the method: (§2)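 Stably transfected or mock-transfected RBL-2H3 cells cultured 24 h, serum-starved 4 h, then stimulated over various time intervals. Stopped on ice in SDS-PAGE loading buffer, sonicated and boiled. Western blot with anti-phospho-ERK1/2 (1/1000), loading checked with anti-ERK1/2 (1/1000), HRP anti-rabbit secondary (1/3000). Two independent experiments.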

mouse neutrophils [12] = assay: Superoxide production, mouse bone marrow neutrophils; type: cell-based
Summary of the method: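 Isoluminol-enhanced chemiluminescence on mouse bone-marrow neutrophils at 5 × 10^6 cells/ml in HBSS with 0.5% BSA, preincubated 5 min at 37°C with isoluminol, 40 U/ml HRP and 5 μM cytochalasin B. Basal reading 5 min, then agonist at graded concentrations, read each minute for 15 min; SOD controls run in parallel. Cumulative superoxide taken as area under curve over first 5 min; two experiments in duplicate.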

mfpr1^-/- neutrophils [13] = assay: Degranulation; type: cell-based, mouse (mfpr1^-/-); details: KO
Summary of the method: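 Bone marrow neutrophils from 8-10 wk mfpr1-/- mice (C57BL/6 background) and matched WT mice. Cells preincubated with 10 μM cytochalasin B in HBSS, 20 mM HEPES pH 7.4, 0.1% BSA, 15 min on ice then 15 min at 37°C. Stimulated 10 min at 37°C, then chilled. Supernatant reacted with 4-methylumbelliferyl β-D-glucuronide (pH 4.0), 15 min at 37°C. Fluorescence read at 365/460 nm. Release expressed as % of total from Triton X-100 lysate.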

mouse neutrophils [14] = assay: Degranulation; type: cell-based, mouse (C57BL/6)
Summary of the method: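 WT C57BL/6 and mfpr1-/- bone-marrow neutrophils preincubated with 10 μM cytochalasin B in HBSS, 20 mM HEPES (pH 7.4), 0.1% BSA: 15 min on ice, then 15 min at 37°C. Stimulated 10 min at 37°C, chilled and spun. Supernatant mixed 1:1 with 10 mM 4-methylumbelliferyl β-D-glucuronide (pH 4.0, 0.1% Triton X-100) 15 min at 37°C. Glycine/EDTA stop (pH 10.4); fluorescence 365/460 nm, as % of lysate total.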

mFPR2 [15] = assay: ERK1/2 phosphorylation in mFPR2-RBL cells; type: cell-based, mouse; details: at the concentrations tested; data not shown
Summary of the method: as §2

mFPR1 [16] = target: T1, mFPR1; details: cited from earlier work; remark: listed apart in the source
neutrophils from pig = details: cited from earlier work
neutrophils from dog = details: cited from earlier work
[17] = tested on: human formyl peptide receptor (FPR) 1; details: cited from earlier work
neutrophils from cow = details: cited from earlier work
neutrophils from cat = details: cited from earlier work

Compound: CC[C@H](C)[C@H](NC(=O)[C@H](CCSC)NC=O)C(=O)N[C@@H](Cc1ccccc1)C(=O)N[C@@H](CC(C)C)C(=O)O [fMIFL, N-formyl-Met-Ile-Phe-Leu] (For-MIFL-OH)
- EC50 (mFPR1 [1]): 10 nM

Compound: CC[C@H](C)[C@H](NC(=O)[C@H](CCSC)NC=O)C(=O)N[C@H](C(=O)N[C@H](C(=O)N[C@@H](CC(C)C)C(=O)O)[C@@H](C)CC)C(C)C [fMIVIL, N-formyl-Met-Ile-Val-Ile-Leu] (For-MIVIL-OH)
- EC50 (mFPR1 [1]): 10 nM

Compound: CCCCCCCCCCCCCC(=O)O[C@@H]1[C@@H](C)[C@@]2(O)[C@@H](C=C(CO)C[C@]3(O)C(=O)C(C)=C[C@@H]23)[C@@H]2C(C)(C)[C@]12OC(C)=O [phorbol ester, phorbol myristate ester]
- superoxide production on phorbol ester stimulation, WT neutrophils (WT neutrophils; 200 ng/ml phorbol myristate ester, WT compared with KO): responded similarly
- superoxide production on phorbol ester stimulation, mfpr1-/- neutrophils (mfpr1^-/- neutrophils [2]; 200 ng/ml phorbol myristate ester, KO compared with WT): responded similarly

Compound: N-formyl-Met-Leu-Phe [fMLF]
- neutrophil migration at 100 nM (mouse neutrophils [3]): did not stimulate significant neutrophil migration
- ERK1/2 phosphorylation at 10 nM (mFPR1 [4]; 10 nM): but not at 10 nM
- ERK1/2 phosphorylation at 1 μM (mFPR1 [4]; 1 μM): could induce ERK1/2 phosphorylation
- affinity/response at FPRL1 (FPRL1): low affinities; also recorded: low-affinity receptor for fMLF
- response of mFPR2 to fMLF (mFPR2 [5]): responds even more weakly
- ERK1/2 phosphorylation at 50 nM (mFPR1 [6]): but not fMLF
- responsiveness of mfpr1-deficient neutrophils to fMLF [7]: decreased responsiveness
- ERK1/2 phosphorylation in human neutrophils (human neutrophils): rapid phosphorylation of the MAPKs ERK1/2
- concentration inducing bactericidal functions in human neutrophils (human neutrophils; human neutrophils): nanomolar concentrations
- superoxide production, WT neutrophils (WT neutrophils; C57BL/6 WT): less potent
- concentration inducing Ca2+ flux (mFPR1 [1]; mFPR1-RBL): above 1 μM
- Ca2+ mobilization at 10 nM (mouse neutrophils [8]; 10 nM, FLIPR dye): but not fMLF
- lowest concentration with evident Ca2+ mobilization (mouse neutrophils [8]; not evident below 100 nM): ≥ 100 nM
- potency loss on mouse neutrophils vs human neutrophils (mouse neutrophils [9]; less potent for mouse than for human neutrophils): 100 -fold
- concentration required for mouse neutrophil activation (mouse neutrophils [9]; mouse neutrophils, ref 17 (ref 17, 20)): requiring micromolar concentrations for cell activation; also recorded: requires micromolar concentrations; also recorded: micromolar concentration range
- fMLF concentration required for degranulation and superoxide production (mouse neutrophils [10]): 5 to 10 µM
- ERK1/2 phosphorylation in mock-transfected RBL cells [11]: none of the peptides was able to induce detectable phosphorylation
- superoxide production at 5 μM relative to fMIVIL and fMIFL (mouse neutrophils [12]; 5 μM): about one-half
- threshold concentration for superoxide generation (mouse neutrophils [12]; isoluminol chemiluminescence, 37°C): above 1 μM
- β-glucuronidase release at 100 nM, mfpr1-/- neutrophils (mfpr1^-/- neutrophils [13]; 100 nM): none of the three peptides was able to induce β-glucuronidase release
- β-glucuronidase release above 1 μM, mfpr1-/- neutrophils (mfpr1^-/- neutrophils [13]; peptide concentrations above 1 μM): only a small amount of enzyme was released
- β-glucuronidase release, percent of cell-associated enzyme (mouse neutrophils [14]; 10 μM (maximal concentration used), WT neutrophils): 5%
- β-glucuronidase release relative to maximal release by fMIVIL and fMIFL (mouse neutrophils [14]; 10 μM fMLF): about one-half
- lowest concentration with significant β-glucuronidase release (mouse neutrophils [14]; WT neutrophils, not significant below 1 μM): ≥ 1 µM
- ERK1/2 phosphorylation in mFPR2-RBL cells (mFPR2 [15]): none of the peptides was able to induce detectable phosphorylation
- agonist concentration required for calcium mobilization (mFPR1 [16]): ≥ 100 nM
- response of pig neutrophils (neutrophils from pig): do not respond
- response of dog neutrophils (neutrophils from dog): do not respond
- agonist activity at human FPR1 [17]: potent agonist
- response of cow neutrophils (neutrophils from cow): do not respond
- response of cat neutrophils (neutrophils from cat): do not respond
- superoxide production, mfpr1-/- neutrophils (mfpr1^-/- neutrophils [2]; mfpr1^-/-): very little superoxide was generated

Compound: Superoxide dismutase
- effect on detection of superoxide (mouse neutrophils [12]; SOD, 250 units, added 10 min before stimulation with 1 μM peptide): effectively inhibited the detection of superoxide
